Shown are actives, neighbours in structure and some others; about 4.7% of the full set was active somewhere.
MrgX1 antagonist: antagonists of human MrgX1 receptor, primary screen, HEK293 cells, Fluo-4 calcium flux; B-score at 10 µM; 310,000 tested, 1.3% active; BAM8-22 antagonism; hits give low values; AID 588676, 2011; Mas-related G-protein coupled receptor member X1 (Homo sapiens), Q96LB2;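 active = calcium-response B-score plate-corrected more than 3 library SD below zero, starting fluorescence within 5 deviations, no agonist response on first addition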;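 also: peak minus trough fluorescence over baseline after final BAM8-22 challenge near maximal dose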
Target sequence (Q96LB2 whole entry, looked up): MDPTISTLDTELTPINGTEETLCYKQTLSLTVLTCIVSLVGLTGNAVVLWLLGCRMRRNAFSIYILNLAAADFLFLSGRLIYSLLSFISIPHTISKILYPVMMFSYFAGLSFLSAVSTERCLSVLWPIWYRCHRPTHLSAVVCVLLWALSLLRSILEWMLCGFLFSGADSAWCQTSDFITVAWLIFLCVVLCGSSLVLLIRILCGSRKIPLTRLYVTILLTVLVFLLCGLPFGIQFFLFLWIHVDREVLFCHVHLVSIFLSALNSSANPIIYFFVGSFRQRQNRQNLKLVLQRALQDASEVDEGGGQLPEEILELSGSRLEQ
Cl transport mod: KCC2 cotransporter modulators, thallium flux, primary screen, cell-based, HEK293 KCC2, FluoZin-2 fluorescence, MLSMR | AID 1456, 2008 | Solute carrier family 12 member 5 (Homo sapiens), Q9H2X9 | KCC2 cells, thallium flux FluoZin-2 fluorescence | 190,000 tested, 2.2% active | B-score of Tl+ flux slope (higher = more flux/activation; lower = inhibition) at 10 µM;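 active = thallium flux slope and its plate-corrected score both differing from the plate sample mean at a set confidence after two filtering rounds, in either direction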;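 also: slope of fluorescence scaled to starting intensity during 10 to 20 s after thallium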
MrgX1 ag: agonists of human MrgX1 receptor, primary screen, HEK293 cells, Fluo-4 calcium flux; Mas-related G-protein coupled receptor member X1 (Homo sapiens), Q96LB2; Fluo-4 calcium fluorescence, agonist mode; hits give high values; B-score at 10 µM; 310,000 tested, 0.44% active;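 active = calcium response B-score plate-corrected fluorescence ratio at least 3 library SD, with starting fluorescence B-score inside 5 SD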
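Test system: Stable human MrgX1 HEK293 cell line | Schedule: Overnight plating before 1 h dye loading | Read-out basis: Baseline-normalised fluorescence change ratio, B-scored | Detection: Kinetic calcium dye fluorescence, Fluo-4 NW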
MrgX1 allo act: positive allosteric modulators of MrgX1, primary screen, HEK293 cells, Fluo-4 calcium flux; AID 588675, 2011; B-score at 10 µM; Mas-related G-protein coupled receptor member X1 (Homo sapiens), Q96LB2; FDSS; hits give high values; 310,000 tested, 0.63% active;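 active = plate-corrected calcium response at least 3 library SD above typical, normal starting fluorescence, not activating the receptor alone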;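 also: compound read alongside a low EC10 to EC30 dose of BAM8-22 agonist; peak minus trough fluorescence over baseline measured at the second addition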
RGS4 inh: RGS4 inhibitors, primary screen, cell-based, HEK293 M3R inducible RGS4, calcium flux; Regulator of G-protein signaling 4 (Homo sapiens), P49798; Fluo-4 calcium flux; hits give high values; triggered by carbachol at its EC20; B-score at 10 µM; 310,000 tested, 0.45% active; AID 463165, 2010;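 active = B-score, a plate-corrected calcium signal, over three deviations above library mean, with baseline fluorescence within five deviations of library mean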;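 also: RGS4 expression induced by doxycycline in cells with stable M3 receptor; B-score is computed from the integrated fluorescence ratio over baseline after carbachol; higher B-score means a larger calcium signal and so more RGS4 inhibition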
Target sequence (P49798 whole entry, looked up): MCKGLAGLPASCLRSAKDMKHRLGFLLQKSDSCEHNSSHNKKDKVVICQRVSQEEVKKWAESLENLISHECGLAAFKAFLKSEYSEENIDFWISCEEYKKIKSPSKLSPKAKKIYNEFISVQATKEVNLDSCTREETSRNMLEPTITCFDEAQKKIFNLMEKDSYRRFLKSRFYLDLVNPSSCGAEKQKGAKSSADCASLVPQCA
RGS4 act: RGS4 potentiators or activators, primary screen, cell-based, HEK293 M3R inducible RGS4, calcium flux. carbachol calcium flux Fluo4; hits give low values. B-score at 10 µM. 310,000 tested, 0.92% active;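 active = B-score of the integrated calcium signal more than 4 SD below the library mean, with starting fluorescence not abnormally high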;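 also: negative B-score means reduced calcium response which marks RGS4 activation or potentiation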
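Assay system: Inducible-RGS4 HEK293 cells carrying M3 receptor | Schedule: Compound preincubation 20 min at room temperature before agonist | Signal: Kinetic calcium fluorescence imaging with Fluo4-AM dye, 2 µM | Read-out basis: B score from integrated fluorescence ratio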
KCC2 secondary: KCC2 modulators in sodium-free buffer, confirmation, cell-based, HEK293 KCC2, thallium flux, secondary assay | shares compounds with Cl transport mod | FluoZin2 fluorescence; hits give high values | normalised thallium flux (F/F0 slope) at 10 µM | 3,700 tested, 15% active | AID 1713, 2009;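 active = thallium flux slope above the same plate's solvent-only control mean plus 3 SD; inconclusive = the two replicate wells disagree; inactive = no significant difference from solvent-only control wells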
KCC2 bumet counter: thallium flux persisting under bumetanide in KCC2 cells, confirmation, counter-screen for KCC2 modulator project, cell-based, HEK293 KCC2, FluoZin2, secondary assay 3; shares compounds with Cl transport mod; HEK293-KCC2 + bumetanide/ouabain; hits give high values; normalized thallium flux at 10 µM; 3,700 tested, 49% active; AID 1714, 2009;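 active = thallium entry rate above the same plate's blocked-transporter control wells by more than 3 SD; inconclusive = the two repeat wells disagree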;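 also: raw slope of fluorescence over initial fluorescence between 10 and 20 s after thallium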
KCC2 secondary2: KCC2 modulators without ouabain present, confirmation, cell-based, HEK293 KCC2, thallium flux, FluoZin2, secondary assay 2; shares compounds with Cl transport mod; thallium flux FluoZin2 fluorescence; actives lie on both sides; F/F0 rise rate, 10–20 s post-thallium; normalized thallium flux at 10 µM; 3,700 tested, 23% active; AID 1715, 2009;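 active = thallium flux slope more than 3 SD above or below the plate's solvent-only control mean, mostly below; inconclusive = the two repeat wells disagreed; inactive = no significant shift from solvent-only controls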
HEK293 Tl flux: thallium flux modulation in parental HEK cells, confirmation, counter-screen for KCC2 modulator project, cell-based, counterscreen 1; shares compounds with Cl transport mod; HEK293 parental cells, thallium flux FluoZin2, ouabain; baseline-ratio fluorescence slope, 10–20 s after thallium; thallium flux rate (normalised fluorescence) at 10 µM; 3,700 tested, 46% active; AID 1716, 2009;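 active = thallium flux rate significantly above the same plate's solvent-only control wells, beyond their mean plus 3 SD; inconclusive = the two replicate wells gave conflicting results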
KCC2 ouabain: KCC2 inhibitors and activators, ouabain retest, confirmation, HEK-KCC2 cells | raw Tl+ flux slope (below DMSO = inhibition, above = activation) at 10 µM | AID 1717, 2009 | 3,700 tested, 48% active | HEK293-KCC2, thallium flux FluoZin2 fluorescence; bidirectional: low = inhibitor, high = activator | shares compounds with Cl transport mod;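 active = thallium flux slope beyond 3 SD from same-plate DMSO control mean in most replicates, usually higher, sometimes lower; inconclusive = repeat tests gave conflicting results; inactive = no significant difference from controls in most replicates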;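 also: slope of initial-normalized fluorescence between seconds 10 and 20 after thallium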
HEK counter2: native HEK Tl+ uptake effects, second counter-screen – HEK cells, counterscreen 2, counter-screen for KCC2 modulator project, confirmation; shares compounds with Cl transport mod; HEK293 parental, thallium flux FluoZin-2 fluorescence slope; thallium flux slope at 10 µM; 3,700 tested, 33% active;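 active = thallium flux slope above the same plate's solvent-control mean plus 3 SD in both duplicate wells; inconclusive = duplicate wells that disagreed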;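 also: run without ouabain in cells lacking the KCC2 cotransporter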
Of the large screens only hits and unclear results are named; the others gave an inactive call (follow-up assays come after a bar, where shown).

NC(=O)CC(NC(=O)Cc1ccc(Cl)cc1)c1ccc(NC2CCCCCC2)c([N+](=O)[O-])c1 (configuration not stated)	none (no result: Cl transport mod)
O=C(Nc1cccc(C(=O)O)c1)/C(=C\c1ccc2c(c1)OCO2)NC(=O)c1ccccc1Cl	none (no result: Cl transport mod)
Cc1ccc2nc(SCC(=O)O)nc(C)c2c1	none
Cc1ccnc(NC(=O)CNC(=O)c2ccco2)c1	none (no result: Cl transport mod)
CC(OC(=O)c1ncc(Cl)c(Cl)c1Cl)C(=O)NC1(C#N)CCCCC1 (configuration not stated)	none (no result: Cl transport mod)
CC(C)Cn1c(-c2csc3ccccc23)n[nH]c1=S	Cl transport mod 4.85 | KCC2 secondary inactive | KCC2 bumet counter 0.0192 | KCC2 secondary2 inactive | HEK293 Tl flux 0.0178 | KCC2 ouabain inconclusive | HEK counter2 0.0147
O=C(c1ccc2ccccc2c1)N1CCN(c2ccc(O)cc2)CC1	Cl transport mod -3.7 | KCC2 secondary inactive | KCC2 bumet counter inactive | KCC2 secondary2 inactive | HEK293 Tl flux inactive | KCC2 ouabain inactive | HEK counter2 inactive
CC1CCCN(S(=O)(=O)c2ccc(NC(=O)CCN3C(=O)c4ccccc4C3=O)cc2)C1 (configuration not stated)	none | KCC2 secondary inactive | KCC2 bumet counter inconclusive | KCC2 secondary2 inactive | HEK293 Tl flux inactive | KCC2 ouabain inactive | HEK counter2 inactive
Cc1cccc(C(C)C)c1NC(=O)c1c(-c2ccccc2)noc1C	none (no result: Cl transport mod)
COc1ccc(/C=N/NC(=S)SC)cc1OC	Cl transport mod 38 | KCC2 secondary inconclusive | KCC2 bumet counter 0.076 | KCC2 secondary2 0.063 | HEK293 Tl flux 0.053 | KCC2 ouabain 0.073 | HEK counter2 0.055
Cc1ccc(C(=O)C(C)OC(=O)CCN2C(=O)C3C4C=CC(C5CC45)C3C2=O)cc1 (configuration not stated)	none (no result: Cl transport mod)
O=c1c2ccccc2nc(-c2ccc(Cl)cc2Cl)n1O	Cl transport mod 5.7 | KCC2 secondary 0.012 | KCC2 bumet counter 0.02 | KCC2 secondary2 inactive | HEK293 Tl flux 0.012 | KCC2 ouabain 0.029 | HEK counter2 inactive
O=C(Cn1cnc2c(nnn2Cc2ccccc2F)c1=O)OCc1ccccc1	Cl transport mod -7.4 | KCC2 secondary inactive | KCC2 bumet counter inactive | KCC2 secondary2 inactive | HEK293 Tl flux inactive | KCC2 ouabain 0.015 | HEK counter2 inactive
COc1ccc(-n2c(SCC(=O)N3CCN(c4ccccc4)CC3)nc3c(c2=O)SCC3)cc1	Cl transport mod -7.3 | KCC2 secondary inactive | KCC2 bumet counter inactive | KCC2 secondary2 0.024 | HEK293 Tl flux inconclusive | KCC2 ouabain 0.012 | HEK counter2 inactive
O=C(Nc1ccc(S(=O)(=O)NCc2ccccc2)cc1)c1ccccc1[N+](=O)[O-]	Cl transport mod -6.6 | KCC2 secondary inactive | KCC2 bumet counter inactive | KCC2 secondary2 0.025 | HEK293 Tl flux inactive | KCC2 ouabain inconclusive | HEK counter2 inactive
O=C(Cn1c(-c2ccccc2)noc1=O)N1CCC(Cc2ccccc2)CC1	Cl transport mod -5.2 | KCC2 secondary inactive | KCC2 bumet counter inactive | KCC2 secondary2 0.028 | HEK293 Tl flux inactive | KCC2 ouabain 0.015 | HEK counter2 inactive
COC(=O)c1c(C)[nH]c(C(=O)/C=C/c2ccccc2F)c1C	none
COC(=O)c1ccc(CSC(=N)N)o1	none
CC1CC(C)CN(S(=O)(=O)c2ccc(C(=O)Nc3nnc(-c4cccs4)o3)cc2)C1 (configuration not stated)	Cl transport mod 12 | KCC2 secondary inactive | KCC2 bumet counter 0.032 | KCC2 secondary2 0.041 | HEK293 Tl flux 0.025 | KCC2 ouabain 0.034 | HEK counter2 0.024
COc1ccc(CC(=O)Nc2c3c(nn2C(C)(C)C)CS(=O)(=O)C3)cc1OC	none (no result: Cl transport mod)
COc1ccc(OC)c(/C(O)=C/C(=O)C(=O)Nc2cc(C)ccc2OC)c1	Cl transport mod 4 | KCC2 secondary inactive | KCC2 bumet counter 0.022 | KCC2 secondary2 inactive | HEK293 Tl flux 0.016 | KCC2 ouabain 0.027 | HEK counter2 0.018
O=[N+]([O-])c1ccc(NC(=S)NCCc2ccc(Cl)cc2)cc1	MrgX1 antagonist -6, Cl transport mod -5 | KCC2 secondary inactive | KCC2 bumet counter inactive | KCC2 secondary2 0.026 | HEK293 Tl flux inconclusive | KCC2 ouabain inactive | HEK counter2 inactive
COc1cccc(N2CCN(c3nc(-c4ccccc4C)cc(=O)[nH]3)CC2)c1	none (no result: Cl transport mod)
S=C(NCCc1ccccc1)N/N=C/c1c(Cl)cccc1Cl	Cl transport mod 7.9 | KCC2 secondary inconclusive | KCC2 bumet counter 0.019 | KCC2 secondary2 inconclusive | HEK293 Tl flux 0.015 | KCC2 ouabain 0.032 | HEK counter2 0.017
CCOc1ccc(NC(=O)CC2C(=O)NCCN2C(=O)c2ccc(Cl)cc2)cc1 (configuration not stated)	none
CC(=O)c1c(Cl)nc2cccc3c2c1-c1ccccc1C3=O	none (no result: Cl transport mod)
Cc1ccc(-n2nnnc2SCC(=O)NC2CCCc3ccccc32)cc1 (configuration not stated)	Cl transport mod -4.6 | KCC2 secondary inactive | KCC2 bumet counter 0.00333 | KCC2 secondary2 0.0255 | HEK293 Tl flux inconclusive | KCC2 ouabain 0.014 | HEK counter2 inactive
CC(C)Cc1ccc(S(=O)(=O)N2CCN(c3ccccn3)CC2)cc1	none (no result: Cl transport mod)

Source: PubChem (several laboratories)
